Data reported in the RNAGym collection of RNA variant scans (doi:10.1126/science.aae0568).
Variants at the floor of the assay were thinned out.

B1: tRNA (parent)
chain: GUUCCGUUGGCGUAAUGGUAACGCGUCUCCCUCCUAAGGAGAAGACUGCGGGUUCGAGUCCCGUACGGAACG

Variants of: B1
Assay: yeast fitness relative to wild type (ratio to wild type); higher = fitter; tRNA-Arg(CCU), competitive growth, 37 C, YPD
In short: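 The tRNA-Arg(CCU) gene variants were made by chemical synthesis with a 3% per-site mutation rate at 69 sites and inserted at the native genomic locus of Saccharomyces cerevisiae. After pooling, the strains were competed in YPD at 37°C for 24 hours in six parallel replicates. Gene amplicons from the start population and each end population were read by 100-nucleotide paired-end sequencing, and Darwinian fitness relative to wild type was taken from genotype frequency changes. Genotypes needed ≥ 100 starting reads, and estimates < 0.5 were set to 0.5.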

Point of comparison: GUUCCGUUCGCGUAAUGGUCACGCGUCUCCCUCCUAAGGAGAAGACUGCGGGUUCGAGUCCCGUAAGGAACG [G9C A20C C66A], yeast fitness 0.601. Against it:
- GUUCCGUUCGCGUUAUGGUAACGCGUGUUCCUCCUAAGGAGAAGAUUGCGGGUUCGAGUGCCGUACGGAACG [G9C A14U C27G C29U C46U C60G] — lower, 0.596
- GUUCCGUUCGCGUGAUGGUAACGCGUCUCCCUCCUAAGGAGAAGGCUGCGGGUUCGAGUCCCGUACGGAACG [G9C A14G A45G] — lower, ≤ 0.5
- GUUCCGUUCGCGUAAUGGUAACGCGUCUCCCUCCUUAGGAGAAGACUGCGGGUUCGAGUGCCCUACGGAACG [G9C A36U C60G G63C] — lower, ≤ 0.5
- GUUCCGUUCGCGUAAUGGUAGCGCGUCUCCCUCCUAAGGAGAAGACUGCGGGUUCGAGUACCGUACGGAACG [G9C A21G C60A] — lower, ≤ 0.5
- GUUCCGUUCGCGUCAUGGUAACGCGUCUCCCUCCUAAGGAGAACACCGCGGGUUCGCGUCCCGUACGGAACG [G9C A14C G44C U47C A57C] — lower, ≤ 0.5
- GUUCCGUUAGCGUAAUGGUAACGCGUCUCCCUCCUAAGGAGAAGACUGCGGGUACGAGUCCCGUACGGAACG [G9A U54A] — higher, 0.696
- GUUCCGUUCGCGUAAUGGUAACGCGUCUCCCUCCUAAGGAGAGGACUGCGGGUUCGAGUCCCGUACGAAACG [G9C A43G G68A] — lower, ≤ 0.5
- GUUCCGUUCGCGUGAUGGUAACGCGUCUCCCUCCUAAGGAGAAGACUGCGGCUUCGAGUACCGUACGGAACG [G9C A14G G52C C60A] — lower, ≤ 0.5
- GUUCCGUUCGCGUAAUGGUAACGCGUCUCCCUCCUAAGGAGAUGACUGAGGGUUCGAGUCCCGUACGGAACG [G9C A43U C49A] — lower, ≤ 0.5
- GUUCCGUUCGCGUAAUGGUGACGCGUCUCCCUCCUAAGGAGUACACUGCCGGUUCGAGUCCCGUACGGAACG [G9C A20G A42U G44C G50C] — lower, ≤ 0.5
- GUUCCGUUCGCGUAUUGGUAACGCGUCGCCCUCCUAAGGAGUAGACUGCGGGUUCGAGUCCCGUACGGAACG [G9C A15U U28G A42U] — lower, ≤ 0.5
- GUUCCGUUCGCGUUAUGGUAACGCGUCUCCCUCCUAAGGAGGAGACUGCGGGUUCGAGUCCCGUACGGAACG [G9C A14U A42G] — lower, ≤ 0.5
- GUUCCGUUCGCGUAAUGGUAACGCGUCUCCCUCCUAGGGAGAAGACUGCGGGUUCGAGUCCCGUACGAAACG [G9C A37G G68A] — lower, ≤ 0.5
- GUUCCGUUCGCGUACUGGUAACGCGUCUACCUCCUAAGGAGAAGACUGCGGGUUCGAAUCGCGUACGGAUCG [G9C A15C C29A G58A C61G A70U] — lower, ≤ 0.5
- GUUCCGUUCGCGUCUUGGUAACACGUCUCCCUCAUAAGGAGAAGACUGCGGGUUCGAGUCCCGUACGGAACG [G9C A14C A15U G23A C34A] — lower, ≤ 0.5
- GUUCCGUUCGCGUAAUGGUAGCGCGUCUCCCUCCUAAGGAGAACACCGCGGGUUCGAGUCCCGUACGGAACG [G9C A21G G44C U47C] — lower, ≤ 0.5
- GUUCCGUUAGCGUAAUGGUAACGCGUCUCCCUCCUAAGGAGAAGACGGCGGGUUCGAGUCCCGUACGGAACG [G9A U47G] — higher, 0.626
- GUUCCGUUAGCGUAAUGGUAACGCGUCUCCCUCCUAAGGAGAAGACCGCGGGUUCGAGUCCCGUACGGAACG [G9A U47C] — higher, 0.909
- GUUCCGUUCGCGUACUGGUAACGCGUCUCCCUCCCAAGGAGAAGACUGCGGGUUCGAGACCCGUACGGAACG [G9C A15C U35C U59A] — higher, 0.605
- GUUCCGUUCGCGUAAUGGUAACGCGUCUCCCUCCUAGGGAAAAGACUGCAGGUUCGAGUCCCGUACGGAACG [G9C A37G G41A G50A] — lower, 0.532
- GUUCCGUUCGCGUAAUGGUAGCGCGUCUCCCUCCUAAGGAGAAGACUGCGGGUUCGAGUCCCGUAUGGUACG [G9C A21G C66U A69U] — lower, ≤ 0.5
- GUUCCGUUAGCGUAAUGGUAACGCGUCUCCCUCCUAAGGAGAAGACCCCGGGUUCGAGACCCGUAAGGCACG [G9A U47C G48C U59A C66A A69C] — lower, ≤ 0.5
- GUUCCGUUCGCGUAAUGGUCACGCGUCUCCCUCCUAAGGAGAAGACUGCGGGUUCGAGUCCCGUACCGAACG [G9C A20C G67C] — lower, 0.537
- GUUCCGUUAGCGUAAUGGUAACGCGUCUCCCUCCUAAGGAGAAGACAGCGGGUUCGAGUCCCGUACGGUACG [G9A U47A A69U] — higher, 0.676
- GUUCCGUUCGCGUAAUGGUACCGCGUCUUCCUCCUAAGGAGAAGACUGCGGGUUCGAGUCCCGUACGGAACG [G9C A21C C29U] — lower, ≤ 0.5
- GUUCCGUUCGCGUAAUGGUAACGCGUCUCCCUCCUUAGGAGAAGCCUGCGGAUUCGAGUCCCGUACGGAACG [G9C A36U A45C G52A] — lower, ≤ 0.5
- GUUCCGUUAGCGUAAUGGUAACGCGUCUCCCUCCUAAGGAGAAGACUGCGGGAUCGAGUCCCGUCCGGACCG [G9A U53A A65C A70C] — lower, ≤ 0.5
- GUUCCGUUAGCGUAAUGGUAACGCGUCUCCCUCCUAAGGAGAAGACUGCGGGAUCGAGUCCCGUACGGAACG [G9A U53A] — higher, 0.701
- GUUCCGUUCGCGUAAUGGUAACGCGUCUCCCUCCUAAGGAGUAGACUGCGGGUUCGAGUCCGGUACGGAACG [G9C A42U C62G] — lower, ≤ 0.5
- GUUCCGUUCGCGUAUUGGUAACGUGUCUCCCUCCUAAGGAGAAGACUGCGGGGUCGAGUCCGGUACGGAACG [G9C A15U C24U U53G C62G] — lower, ≤ 0.5
- GUUCCGUUCGCGUAAUGGUAGCGCGUCUCCCUCCUAAGGAGAAGACUGCGGGUUCGAGUCCCGUACGGUACG [G9C A21G A69U] — lower, 0.512
- GUUCCGUUCGCGUUAUGGUAACGGGUCUCCCUCCGAAGGAGAAGACUGCCGGUUCGAGUCCCGUACGGAACG [G9C A14U C24G U35G G50C] — lower, ≤ 0.5
- GUUCCGUUAGCGUAAUGGUAACGCGUCUCCCUCCUAAGGAGAAGACUGCGGGUUCGAGACCCGUACGGAACG [G9A U59A] — higher, 0.936
- GUUCCGUUAGCGUAAUGGUAACGCGUCUCCCUCCAAAGGAGACGACUGCGGGUUCGAGUCCCGUACGGAACG [G9A U35A A43C] — lower, ≤ 0.5
- GUUCCGUUCGCGUAAUGGUAACGCGUCUCCCUCCUAAGGAGGAGACUGCGGGUUCGAGUCCGGUACGGGACG [G9C A42G C62G A69G] — lower, ≤ 0.5
- GUUCCGUUCGCGUAGUGGUAGCGCGUCUCCCUCCUAAGGAGAAGACUGGGGGUUCGAGUACCGUACGGAACG [G9C A15G A21G C49G C60A] — lower, ≤ 0.5
